Compounds with a hit are over-represented: about 1.5% of the library has one in this group of screens.
PKA-R2B activ: activators of human PKA-R2B complex | AID 504700 | P22694+P31323 | PKA-R2B holoenzyme dissociation, Cy5-IP20 fluorescence polarization; R2B truncated from residue 108, S112A mutant; 0% DMSO only, 100% 113 µM cGMP | hit rate 0.079% among 340,000 | activation, % at 11.4 µM;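 active = activation above a cutoff set at the mean over all compounds plus 3 SD, cut at about 18% in these data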;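 note: higher means more holoenzyme dissociation and a rise in polarization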
Cardio protect: modulators protecting cardiomyocytes from myocardial damage; AID 588492; H9c2 cardiomyocytes, H2O2 injury protection, ATPLite, 2 h; hit rate 0.63% among 360,000; protection from H2O2 cell death, % at 20 µM;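 active = compounds giving at least 50% protection of heart cells from peroxide-induced death in the single-dose screen, raw or plate-pattern-corrected value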;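 note: 0% = DMSO wells with peroxide and 100% = DMSO wells without peroxide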
Rin1 Abl inh: inhibitors of human Rin1-Abl protein interaction; P00519+Q13671; TR-FRET Rin1/Abl binding, biochemical; inhibition, % at 7.35 µM; hit rate 0.4% among 360,000; AID 588664; in the data active = inhibition above about 5%, passing the limit was not always enough
PKA-R1A activ: PKA-R1A complex activation | P00514+P68181 | PKA-R1A dissociation, Cy5-IP20 fluorescence polarization; scaled: DMSO 0%, 113 µM cGMP 100% | activation, % at 11.4 µM | hit rate 0.083% among 340,000;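 active = percent activation above the mean of all tested compounds plus 3 SD, cut at about 19% in these data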;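 note: higher means more PKAc released from R1A so a rise in polarization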
Tb MetRS inh: Trypanosoma brucei MetRS inhibition; AID 624268; hit rate 0.4% among 360,000; purified T. brucei MetRS, ATP depletion, Kinase-Glo luminescence; inhibition, % at 11.9 µM;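 active = inhibition above a per-plate cutoff of the control wells' mean inhibition plus 3 SD, cut at about 5.5% in these data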;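 note: 0% = DMSO wells median and 100% = median of wells with control inhibitor compound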
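Material – parasite MetRS enzyme · Medium – HEPES-MgCl2-KCl buffer plus DTT, spermine, BSA, pyrophosphatase · Reagent – ATP, methionine and E. coli bulk tRNA substrates · Times – 15 min enzyme-compound preincubation, 2 h reaction, 10 min detection, 25 °C · Measured by – luminescence of leftover ATP · Evaluation – percent inhibition relative to median high and low control wells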
Starred values were filed as active, the others as inactive; x = no result shown.

SMILES	PKA-R2B activ	Cardio protect	Rin1 Abl inh	PKA-R1A activ	Tb MetRS inh
N#CCCn1c(SCC(=O)c2c[nH]c3ccccc23)nc2ccccc21	-3	51*	-5	6	5.8*
O=C(CNC(=O)c1ccc2c(c1)OCO2)N/N=C/c1cccc([N+](=O)[O-])c1	0	6	-5	12	-1
O=C(CN1CCCc2ccccc21)N/N=C/c1ccccc1	-12	-3	-5	1	1
NC(=S)N/N=C/c1c(O)ccc2ccccc12	-6	57*	-1	-2	-1
COc1ccc(C2=CCN3CCCCC3C2)c(-c2ccc(OC)c(OC)c2)c1 (stereo unspecified)	-4	6	0	-1	0
O=C(NCc1ccccc1)C(c1ccc(-c2ccccc2)cc1)N1CCN(CCN2CCOCC2)CC1 (stereo unspecified)	x	x	x	x	-1
CCOC(=O)C1CCN(c2cc3c(cc2NC(=O)c2ccccc2Br)n(C)c(=O)n3C)CC1	-5	52*	1	-5	-1
CC(C)(C)NC(=O)c1cccc(NC(=O)c2ccc(NC(=O)c3ccco3)cc2)c1	-7	74*	-1	-12	-2
O=c1c2ccccc2ccc2ccccc12	-4	-9	-3	11	0
CCc1ccc(C(C)NC(=O)c2cc(C)oc2C)cc1 (stereo unspecified)	-6	56*	2	-4	0
COc1ccc(-c2nnc(NC(=O)c3ccc(S(=O)(=O)N4CCCc5ccccc54)cc3)o2)cc1	-2	63*	-3	3	0
CN(C)c1ccc(CC(=O)N2CCCCC2c2cc(C(=O)Nc3cccc(C#N)c3)no2)cc1 (stereo unspecified)	x	5	-3	x	-1
COc1ccccc1NS(=O)(=O)c1cccc(C(=O)N/N=C/c2c(CO)cnc(C)c2O)c1	-13	52*	-2	-3	0
COc1cccc(Nc2nc3ccccc3n3nnnc23)c1	6	68*	0	0	0
COc1cc([N+](=O)[O-])cc(/C=N/NC(=O)C(C)Nc2ccccc2C)c1O (stereo unspecified)	2	63*	1	5	0
COc1cc2ccc(C(=O)O)cc2cc1OC	1	1	-3	6	0
N#CCCn1cc(C(=O)CN2C(=O)C(=O)N(C3CCCC3)C2=O)c2ccccc21	-15	4	-6	-1	0
COc1ccc(CNC(=S)Nc2ccccc2)cc1Cl	-9	3	2	-1	-2
O=C(CCCC(=O)N/N=C\c1ccccn1)N/N=C\c1ccccn1	1	3	-1	12	-1
O=C(Nc1ccc2nc(N3CCOCC3)sc2c1)c1cc2ccccc2o1	1	68*	0	-2	0
COc1ccc(-c2nc3c4ccccc4[nH]c(=O)n3n2)cc1	4	29	-2	-8	0
S=C(Nc1ccc(N2CCOCC2)cc1)Nc1ccc2nc(-c3ccco3)c(-c3ccco3)nc2c1	14	56*	-2	3	-1
CC(OC(=O)Cc1n[nH]c(=O)c2ccccc12)C(=O)Nc1ccc(S(N)(=O)=O)cc1 (stereo unspecified)	3	48	-2	3	0
NC(=O)c1ccccc1N=Cc1ccccn1	-8	78*	-1	-17	-2
OCC1OC(c2ccccc2)OC2COC(c3ccccc3)OC12 (stereo unspecified)	-1	6	-2	-10	0
SMILES	PKA-R2B activ	Cardio protect	Rin1 Abl inh	PKA-R1A activ	Tb MetRS inh
c1ccc(CCCNc2ncnc3nc[nH]c23)cc1	4	2	2	-10	0
COc1ccc(S(=O)(=O)N(C)C[C@H]2Oc3ccc(NC(=O)Nc4c(C)noc4C)cc3C(=O)N([C@H](C)CO)C[C@@H]2C)cc1	-2	2	5	-17	0
COc1cc(C(=O)NCCCNc2nc3cc(C)cc(C)c3cc2C#N)cc(OC)c1OC	-6	81*	-2	-6	-1
COc1ccc(-c2nc3c(c(SCC(=O)Nc4cccc(O)c4)n2)Cc2c(CO)cnc(C)c2O3)cc1	-7	66*	0	-5	1
COc1ccc2[nH]c(=O)c(CNC3CCCCC3)cc2c1	4	57*	-4	-10	0
O=C(NCc1ccc2c(c1)OCO2)C1CCCN1C(=O)Nc1ccc(Cl)cc1 (stereo unspecified)	1	1	1	9	3

Screening results deposited in PubChem BioAssay by several laboratories.
